Bioassay records deposited in PubChem BioAssay by several laboratories.
Hits are enriched below; roughly 1.3% of the tested compounds scored in any of these assays.
MT1-MMP act inh: MT1-MMP (human) activation inhibition | 360,000 tested, 0.061% active | GFP/RFP ratio change, % at 20 µM | AID 651647 | HT1080 RFP-PRO-GFP cells, GFP/RFP ratio fluorescence, overnight; percent of plate control window, DMSO zero | P50281;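 active = GFP/RFP ratio change of at least 30% with cell ATP level not reduced by more than half and red fluorescence within 50% of control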
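Assay system – RFP-PRO-GFP reporter HT1080 cells · Compound dosing – single dose of 20 µM compound, 1% DMSO final · Incubation – overnight compound exposure at 37 °C · Measure – GFP/RFP fluorescence ratio · Benchmarks – DMSO wells and RFP-L50D-GFP cells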
DAGLB inh: diacylglycerol lipase beta (human) inhibition. Q8NCG7. inhibition, % at 5.17 µM. 340,000 tested, 0.059% active. HEK293T DAGLB membrane lysate, EnzChek fluorogenic substrate. AID 504411; in the data active = inhibition above about 34%
Target sequence (Q8NCG7 whole entry, looked up): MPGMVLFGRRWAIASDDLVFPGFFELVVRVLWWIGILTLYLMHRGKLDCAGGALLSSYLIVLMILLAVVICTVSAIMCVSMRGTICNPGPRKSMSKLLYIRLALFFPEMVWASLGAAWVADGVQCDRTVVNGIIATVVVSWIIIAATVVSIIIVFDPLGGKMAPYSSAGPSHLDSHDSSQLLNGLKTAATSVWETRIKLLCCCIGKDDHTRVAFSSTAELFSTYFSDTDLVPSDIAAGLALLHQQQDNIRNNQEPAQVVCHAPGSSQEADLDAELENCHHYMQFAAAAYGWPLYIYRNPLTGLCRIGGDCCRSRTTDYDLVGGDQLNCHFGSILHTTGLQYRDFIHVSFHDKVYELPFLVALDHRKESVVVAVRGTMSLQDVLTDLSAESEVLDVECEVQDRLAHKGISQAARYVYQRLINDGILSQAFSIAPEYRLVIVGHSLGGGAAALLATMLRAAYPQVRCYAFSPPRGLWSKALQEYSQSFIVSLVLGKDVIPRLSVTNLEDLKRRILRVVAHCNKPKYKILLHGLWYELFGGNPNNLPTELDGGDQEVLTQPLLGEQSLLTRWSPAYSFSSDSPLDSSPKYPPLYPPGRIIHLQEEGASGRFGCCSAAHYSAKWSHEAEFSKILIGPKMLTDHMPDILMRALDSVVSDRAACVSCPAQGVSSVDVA
TMEM16A inh: inhibitors of mouse TMEM16A calcium-activated chloride channel; HEK293 TMEM16A/YFP iodide influx fluorescence, ionomycin; 310,000 tested, 1.2% active; normalized B-score (activity score, 25-100; higher = stronger inhibition) at 10 µM; Q8BHY3; AID 588511;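 active = ratio plate-corrected score three or more library SD toward inhibition, starting fluorescence score within five deviations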;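 note: score derived from kinetic fluorescence span divided by baseline fluorescence per well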
TMEM16A act: activates or potentiates the mouse TMEM16A chloride channel; Q8BHY3; HEK293 TMEM16A/YFP-H148Q/I152L, iodide quench fluorescence; stronger effect = lower value; B-score at 10 µM; 340,000 tested, 0.3% active;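 active = fluorescence-ratio B-score plate-corrected deviation score at least 3 library SD below zero, with starting fluorescence score within 5 deviations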;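 note: channel opened by trigger with iodide after compound preincubation; score built on the fluorescence ratio of max minus min over baseline; more negative score means more quench and so TMEM16A activation or potentiation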
Of the large screens only hits and unclear results are named; the others gave an inactive call; ! = repeats disagree.

CS(=O)(=O)c1ccc(C(=O)OCc2nnc(-c3ccc(Cl)cc3)o2)cc1[N+](=O)[O-]	TMEM16A inh 25
N#CC1=C(N)NC(SCc2ccccc2)=C(C#N)C12CCCC2	TMEM16A act -5.1
CC1(C(=O)NCc2ccccc2)CN(S(C)(=O)=O)CC(=O)N1CCCn1ccnc1 (stereo not given)	none (no result: DAGLB inh, TMEM16A inh, TMEM16A act)
Cc1ccc(C)c(S(=O)(=O)/N=C2\C=C(NS(=O)(=O)c3ccccc3)C(=O)c3ccccc32)c1	TMEM16A inh 100
CC(C)Cn1c(N)c(C(=O)COC(=O)C2CC(=O)N(Cc3ccccc3Cl)C2)c(=O)n(C)c1=O (stereo not given)	TMEM16A act -4.6
CN(C)c1ncnc2c1ncn2[C@H]1CN(Cc2cccnc2)C[C@@H](CO)O1	none (no result: DAGLB inh, TMEM16A inh, TMEM16A act)
CCc1nc(SCC(=O)c2ccc3c(c2)OCCO3)c2ccccc2n1	none
O=C(NCCC1=CCCCC1)c1ccc(Cl)c(S(=O)(=O)N2CCCCC2)c1	TMEM16A inh 25
CNC(=O)OCc1nc(SC2CCCCO2)n(C)c1COC(=O)NC (stereo not given)	none (no result: DAGLB inh, TMEM16A inh, TMEM16A act)
O=C(NC(Nc1nc2ccc([N+](=O)[O-])cc2s1)(C(F)(F)F)C(F)(F)F)c1ccccc1Cl	TMEM16A inh 100
CCCC1(c2ccccc2)NC(=O)N(CC(=O)Nc2cc(C)on2)C1=O (stereo not given)	none
Cc1ccsc1/C=N/NC(=O)c1cc(-c2ccncc2)nc2ccccc12	TMEM16A act -5
CCc1oc2ccccc2c1C(=O)c1cc(Br)c(O)c(Br)c1	TMEM16A inh 100
CCCCCCCCCCCCCCCCn1cc[n+](C)c1	TMEM16A inh 25!
Cc1noc(C)c1COC(=O)c1ccc(F)c(S(=O)(=O)N2CCCCC2)c1	none
O=C(NC1CCCCC1)c1cccc(NC(=O)c2ccccc2Cl)c1	none (no result: TMEM16A inh, TMEM16A act)
CC1(C(=O)NCCc2ccccc2)Cc2c(-c3ccc(C(N)=O)cc3)ccnc2O1 (stereo not given)	none (no result: DAGLB inh, TMEM16A inh, TMEM16A act)
Cc1nc2c(C(=O)NCCC(C)C)c[nH]n2c(=O)c1Cc1ccccc1F	TMEM16A inh 100
C[C@@H](NC(=O)c1nc[nH]c1C(=O)N(C)Cc1ccccc1)c1ccccc1	none (no result: TMEM16A inh)
CSc1ccccc1NC(=O)CSCc1ccc(C)cc1	TMEM16A act -20
COC(=O)C(C(=O)OC)C(C)C(C(=O)OC)C(=O)OC	TMEM16A act -18
Cc1ccc(/C=C/S(=O)(=O)NCCC(=O)NCc2ccc(F)cc2)cc1	TMEM16A act -42 (no result: TMEM16A inh)
C=CCn1c(COc2cccc3cccnc23)nnc1SCC(=O)O	TMEM16A act -10
Oc1ccc(-c2nccs2)cc1	none (no result: TMEM16A inh)
Cc1ccc(SCC(=O)N2c3ccccc3Sc3ccccc32)cc1	TMEM16A inh 100
CCn1cc(/C=C(\NC(=O)c2ccc(OC)c(OC)c2)C(=O)NCCCN2CCOCC2)c2ccccc21	TMEM16A act -43 (no result: TMEM16A inh)
CCNC(=O)C1(C)CCCN(Cc2noc(-c3c(C)noc3C)n2)C1 (stereo not given)	none (no result: DAGLB inh, TMEM16A inh, TMEM16A act)
Fc1ccc(Cn2ccc(-c3cnc(-c4ccccc4)s3)n2)cc1	TMEM16A inh 100
CN(CC(=O)Nc1ccc(Cl)cc1)C(=O)CNC(=O)c1cccs1	none (no result: TMEM16A inh)
CC1(C)COC(c2cc3c(cc2Br)OCO3)OC1	none (no result: TMEM16A inh)
C=CCNC(=O)c1ccsc1N	none (no result: DAGLB inh, TMEM16A inh, TMEM16A act)
O=C(CCc1c[nH]c2ccccc12)NCC(=O)Nc1ccc(F)c(F)c1F	TMEM16A act -6.3
O=CNC(n1cnc2c(N3CCOCC3)ncnc21)C(Cl)(Cl)Cl (stereo not given)	TMEM16A act -7.2
CCn1c(SCC(=O)NCC2CCCO2)nnc1-c1ccccc1 (stereo not given)	none
O=S(=O)(NCC1(N2CCOCC2)CCCCC1)c1ccccc1Cl	none
CCc1nc2ccc(C(=O)NCCOc3ccc(OC)cc3)cn2c1N(CC)Cc1ccc(OC)c(OC)c1	none (no result: DAGLB inh, TMEM16A inh, TMEM16A act)
Cc1nn(C)c(C)c1Sc1ccc(Br)cc1	TMEM16A inh 25
CC(C)C[C@H]1CN(CCCC[C@H]2CNC(=O)C(=O)N2CC2CCCCC2)C(=O)C(=O)N1CCc1ccccc1	none (no result: DAGLB inh, TMEM16A inh, TMEM16A act)
COc1ccc(S(=O)(=O)Nc2cccc(S(=O)(=O)N3CCCCCC3)c2)cc1	none (no result: MT1-MMP act inh)
CC(NC(=O)Nc1nnc(C(F)(F)F)s1)(C(F)(F)F)C(F)(F)F	TMEM16A inh 100
